Experimental data from different studies.
Target: Serine/threonine-protein kinase PRP4 homolog (PRPF4B, Homo sapiens, UniProt Q13523)

| SMILES | read-out | technique | tested at | remaining binding [%] |
| --- | --- | --- | --- | --- |
| CC(C)(O)c1cncc(-c2nc3ccc(F)cc3n2C2CC2)c1 | cell-free assay | competition with immobilised ligand | 1 µM | 58 |
| Cc1cnn2ncc(-c3ccnc(N(C)C)n3)c2c1 | binding | – | 1 µM | 94 |
| Cc1nccc(COC(=O)N2C[C@@H]3[C@@H](CNC(=O)c4ccc5[nH]nnc5c4)[C@@H]3C2)n1 | cell-free assay | competition with immobilised ligand | 1 µM | 95 |
| COc1ccnn2ncc(-c3ccnc(N(C)C)n3)c12 | binding | – | 1 µM | 69 |
| FC(F)(F)Oc1cccc(-c2cnc3ccc(-c4ccncc4)nn23)c1 | cell-free assay | competition with immobilised ligand | 5 µM | 71 |
| Cc1noc([C@H]2C[C@@H](c3ccc(C(F)(F)F)cc3)CN(C(=O)N3CCS(=O)(=O)C3)C2)n1 | cell-free assay | competition with immobilised ligand | 1 µM | 72 |
| O=C(Nc1c[nH]nc1C(=O)NC1CCNCC1)c1cc(F)cc(F)c1 | binding | competition with immobilised ligand | 1 µM | 82 |
| O=C(c1ccc(Nc2ncc(Cl)c(-c3cc4ccccc4s3)n2)cc1)N1CCC(N2CCCC2)CC1 | binding | competition with immobilised ligand | 1 µM | 3.7 |
| CNC(=O)[C@@H]1CC[C@@H](n2c(-c3ccc4cnccc4c3)nc3ccc(C(=O)NCc4cccc(C(N)=O)c4)cc32)C1 | binding | competition with immobilised ligand | 1 µM | 100 |
| Cc1c(NC(=O)c2cc(C(N)=O)nc3cc(F)ccc23)c(C(F)(F)F)nn1Cc1ccc(C(C)(C)C)cc1 | cell-free assay | competition with immobilised ligand | 1 µM | 73 |
| c1cncc(-c2cccc(Nc3nccc(NC4CCCCC4)n3)c2)c1 | binding | competition with immobilised ligand | 10 µM | 100 |
| COc1cnc(Nc2cccc(S(N)(=O)=O)c2)nc1N1CCN(c2ccccc2)CC1 | binding | competition with immobilised ligand | 1 µM | 90 |
| N[C@@H]1CCN(c2nccc(-c3cnn4ncccc34)n2)C1 | binding | – | 1 µM | 100 |
| O=C(NCCCN1CCOCC1)c1ccc(Nc2ncc(Cl)c(-c3ccc(Cl)s3)n2)cc1 | binding | competition with immobilised ligand | 1 µM | 22 |
| C[C@@H]1CCN(c2nccc(-c3cnn4ncccc34)n2)C1 | binding | – | 1 µM | 64 |
| CN1CCN(c2cnc3c(C4CCN(C(=O)c5ccc(OC(F)(F)F)cc5N)CC4)ncnc3c2)CC1 | cell-free assay | competition with immobilised ligand | 1 µM | 100 |
| CN(C)c1ncc(F)c(-c2cnn3ncccc23)n1 | binding | – | 1 µM | 100 |
| O=c1nc(-c2ccccn2)sc2ccccc12 | binding | competition with immobilised ligand | 1 µM | 71 |
| CN(CCCC(F)(F)F)c1nccc(-c2cnn3ncccc23)n1 | binding | – | 1 µM | 100 |
| Cc1cnc(Nc2ccc(C(=O)N3CCC(N4CCCC4)CC3)cc2)nc1-c1cc2ccccc2s1 | binding | competition with immobilised ligand | 1 µM | 5.2 |
| CC1CCCN1c1nccc(-c2cnn3ncccc23)n1 (stereo not shown) | binding | – | 1 µM | 100 |
| C[C@@H]1CN(c2cc(-c3n[nH]c4ccc(OC5(C)CC5)cc34)ncn2)C[C@H](C)O1 | cell-free assay | competition with immobilised ligand | 0.1 µM | 83 |
